Results on 19 compounds are retold here after ChEMBL document CHEMBL3286143, “Minimizing the Contribution of Enterohepatic Recirculation to Clearance in Rat for the NCINI Class of Inhibitors of HIV” (ACS Med Chem Lett, 2014).

For data set [1], the system named is Human immunodeficiency virus 1. Put plainly: Antiviral activity against HIV1 NL4.3 harboring integrase N124/T125 mutant. It is filed as functional, organism-based. As to conditions: Human immunodeficiency virus 1, NL4.3. A digest of the protocol: (§1)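 Cell-based antiviral assay giving EC50 (nM) against wild-type NL4.3 (IN T124/T125) or recombinant NL4.3 engineered to carry the naturally polymorphic integrase residues at positions 124 and 125.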

The test system of data set [2] is Human immunodeficiency virus 1. The data set can be described thus: Antiviral activity against HIV1 NL4.3 harboring integrase T124/T125 mutant. Format: functional, organism-based. To be noted: Human immunodeficiency virus 1, NL4.3. The method, boiled down: as §1
Data set [3] concerns the target T1, Human immunodeficiency virus type 1 integrase (Human immunodeficiency virus 1, UniProt Q7ZJM1). The data set can be described thus: Apparent binding affinity to Trx-His-tagged HIV integrase. To be noted: read-out: Kd(app). A digest of the protocol:
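Apparent dissociation constant from the same displacement assay, run instead with a thioredoxin-tagged His6 integrase construct.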

Data set [4] is described as follows: Half life in human liver microsomes. It is filed as ADME.
Data set [5] in a line: Half life in rat liver microsomes. It is filed as ADME. For orientation: Liver microsomes are vesicles of endoplasmic reticulum, rich in cytochrome P450 enzymes.
Data set [6] deals with Human immunodeficiency virus 1. Put plainly: Antiviral activity against HIV1 NL4.3 harboring integrase A124/A125 mutant relative to control in presence of 50% human serum. Format: functional. A digest of the protocol: (§2)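 Serum shift for the same NL4.3 IN-variant viruses, from EC50 values measured with and without 50% human serum.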
The nature of data set [7]: Half life in rat. To be noted: in vivo. Format: ADME, organism-based.
Data set [8] in a line: Apparent permeability in human Caco2 cells. It is filed as ADME, cell-based. To be noted: Caco-2.
In the next data set the target is Cytochrome P450 3A4 (Homo sapiens, UniProt P08684). The data set can be described thus: Inhibition of CYP3A4 (unknown origin). It is filed as ADME.
Sequence of Cytochrome P450 3A4 (P08684 whole entry): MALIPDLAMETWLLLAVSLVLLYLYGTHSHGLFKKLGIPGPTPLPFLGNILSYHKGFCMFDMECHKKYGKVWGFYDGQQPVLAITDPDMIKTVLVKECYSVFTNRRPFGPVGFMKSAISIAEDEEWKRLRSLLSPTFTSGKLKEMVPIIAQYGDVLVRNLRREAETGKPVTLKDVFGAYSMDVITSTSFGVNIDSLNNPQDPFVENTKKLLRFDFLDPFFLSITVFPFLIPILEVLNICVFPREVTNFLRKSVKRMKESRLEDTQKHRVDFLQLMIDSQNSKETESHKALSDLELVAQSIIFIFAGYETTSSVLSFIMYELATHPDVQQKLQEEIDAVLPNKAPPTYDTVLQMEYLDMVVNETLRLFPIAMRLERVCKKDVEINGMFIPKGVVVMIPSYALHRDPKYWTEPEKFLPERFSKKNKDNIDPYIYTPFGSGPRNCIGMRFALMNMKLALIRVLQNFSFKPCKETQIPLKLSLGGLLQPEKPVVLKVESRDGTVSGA
For data set [9], the system named is Human immunodeficiency virus 1. Put plainly: Antiviral activity against HIV1 NL4.3 harboring integrase N124/A125 mutant relative to control in presence of 50% human serum. It is filed as functional. The method, boiled down: as §2
Data set [10] relates to Human immunodeficiency virus 1. Put plainly: Antiviral activity against HIV1 NL4.3 harboring integrase T124/T125 mutant relative to control in presence of 50% human serum. Format: functional. A digest of the protocol:
as §2

For a further data set, the target named is Cytochrome P450 2D6 (Homo sapiens, UniProt P10635). The data set can be described thus: Inhibition of CYP2D6 (unknown origin). Format: ADME.
Sequence of Cytochrome P450 2D6 (P10635 whole entry): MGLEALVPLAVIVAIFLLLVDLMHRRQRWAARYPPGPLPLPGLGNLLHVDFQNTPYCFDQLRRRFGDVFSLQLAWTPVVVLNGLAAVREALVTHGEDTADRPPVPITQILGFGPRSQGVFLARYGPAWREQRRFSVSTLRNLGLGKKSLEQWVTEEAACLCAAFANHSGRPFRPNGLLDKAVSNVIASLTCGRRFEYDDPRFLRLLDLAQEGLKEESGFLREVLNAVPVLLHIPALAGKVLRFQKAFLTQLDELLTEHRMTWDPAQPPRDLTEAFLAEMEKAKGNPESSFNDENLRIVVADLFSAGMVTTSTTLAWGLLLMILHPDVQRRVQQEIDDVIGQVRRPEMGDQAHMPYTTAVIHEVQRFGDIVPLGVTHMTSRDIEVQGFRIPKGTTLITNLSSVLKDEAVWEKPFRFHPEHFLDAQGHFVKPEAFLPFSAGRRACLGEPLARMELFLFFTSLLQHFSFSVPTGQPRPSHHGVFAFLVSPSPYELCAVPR
The nature of data set [11]: Solubility of the compound at pH 6.8. Format: physicochemical. To be noted: buffer.
Data set [12] is described as follows: Lipophilicity, log D of the compound at pH 7.4. It is filed as physicochemical. To be noted: buffer.
The test system of data set [13] is Human immunodeficiency virus 1. The data set can be described thus: Antiviral activity against HIV-1 NL4.3-HxB2 virus harboring integrase T124/T125 mutant. It is filed as functional, organism-based. As to conditions: Human immunodeficiency virus 1, NL4.3-HxB2; pooled result: one value given for 4 cell lines, strains, targets or settings.
Data set [14] is described as follows: Half life in bile duct cannulated rat. To be noted: in vivo. Format: ADME, organism-based.
The subject of data set [15] is Human immunodeficiency virus 1. Put plainly: Antiviral activity against HIV1 NL4.3 harboring integrase A124/T125 mutant relative to control in presence of 50% human serum. It is filed as functional. The method, boiled down:
as §2

For data set [16], the system named is Human immunodeficiency virus 1. Put plainly: Antiviral activity against HIV-1 NL4.3-HxB2 virus harboring integrase T124/T125 mutant relative to control in presence of 50% human serum. It is filed as functional.
The species named for the next data set is Rattus norvegicus. The data set can be described thus: Clearance in rat. It is filed as ADME, organism-based. As to conditions: in vivo.
The subject of data set [17] is Human immunodeficiency virus 1. The data set can be described thus: Antiviral activity against HIV1 NL4.3 harboring integrase N124/T125 mutant relative to control in presence of 50% human serum. Format: functional. A digest of the protocol: as §2
Data set [18] can be described thus: Drug excretion in bile duct cannulated rat bile after 3 hrs. It is filed as ADME. To be noted: read-out: Drug excretion. A digest of the protocol: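 Rats with cannulated bile ducts were dosed, and the fraction of compound excreted into bile was measured at the 3 h time point.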
For data set [19], the target named is T1, Human immunodeficiency virus type 1 integrase. The data set can be described thus: Apparent binding affinity to His-tagged HIV integrase. As to conditions: read-out: Kd(app).
Data set [20] concerns Human immunodeficiency virus 1. Put plainly: Antiviral activity against HIV1 NL4.3 harboring integrase T124/A125 mutant. It is filed as functional, organism-based. As to conditions: Human immunodeficiency virus 1, NL4.3. The method, boiled down:
as §1

For data set [21], the target named is Human immunodeficiency virus type 1 integrase (Human immunodeficiency virus 1) (UniProt Q7ZJM1). The data set can be described thus: Ratio of app-Kd for Trx-His-tagged HIV integrase to His-tagged HIV integrase.
Sequence of Human immunodeficiency virus type 1 integrase (Human immunodeficiency virus 1) (Q7ZJM1 as listed by the source): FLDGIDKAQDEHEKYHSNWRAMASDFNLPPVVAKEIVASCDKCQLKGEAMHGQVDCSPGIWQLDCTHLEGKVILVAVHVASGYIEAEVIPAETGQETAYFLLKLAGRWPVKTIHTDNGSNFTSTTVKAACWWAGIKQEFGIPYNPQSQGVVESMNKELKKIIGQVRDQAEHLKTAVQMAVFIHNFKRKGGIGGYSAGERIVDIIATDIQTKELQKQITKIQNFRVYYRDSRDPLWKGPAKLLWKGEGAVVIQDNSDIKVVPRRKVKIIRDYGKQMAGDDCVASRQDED

In brackets after ≈: the same amount, converted by molar mass.

T1 sequence (Q7ZJM1 whole entry): as the sequence (Q7ZJM1 as listed by the source) above

For `Cc1noc(C)c1-c1ccc(-c2nc(C)c([C@H](OC(C)(C)C)C(=O)O)c(-c3ccc4c(c3)CCCO4)c2C)cc1`, the figures for the EC50 in data set [1] and in data set [2] were 0.39 µM and 0.0055 µM, respectively.

Turning to `Cc1ccc(-c2nc(C)c([C@H](OC(C)(C)C)C(=O)O)c(-c3ccc4c(c3)CCCO4)c2C)cc1`, the EC50 (as a rule, the concentration at which the effect is half-maximal) in data set [1] is 1.4 µM; in [2] it was 0.018 µM. The Kd in data set [3] was 0.031 µM. In data set [4], the half-life (in general, the time in which the quantity being followed falls by half) worked out at 0.717 h.

In the case of `Cc1nc(-c2cccc(-c3ccnn3C)c2)c(C)c(-c2ccc3c(c2)CCCO3)c1[C@H](OC(C)(C)C)C(=O)O`, the EC50 in [1] was 1 µM; in data set [2] it was 0.01 µM. The Kd in data set [3] came to 0.052 µM.

Regarding `Cc1ccc(-c2nc(C)c([C@H](OC(C)(C)C)C(=O)O)c(-c3ccc4c(c3Cl)NCCO4)c2C)cc1C` (single isomer, unassigned; atropisomer), the EC50 in data set [1] is 0.83 µM; in data set [2] it was 0.0033 µM. In addition, the half-life amounted to 0.933 h in [5] and 1.7 h in data set [4]. Moreover, the Kd in data set [3] amounted to 0.028 µM.

Turning to `Cc1nc(-c2cccc(-c3cnn(C)c3)c2)c(C)c(-c2ccc3c(c2)CCCO3)c1[C@H](OC(C)(C)C)C(=O)O`, the concentration giving a half-maximal response (EC50) in data set [1] turned out to be 0.92 µM; in data set [2], 0.024 µM. In addition, the Kd in [3] is 0.059 µM.

Take `Cc1noc(C)c1-c1ccc(-c2nc(C)c([C@H](OC(C)(C)C)C(=O)O)c(-c3ccc(Cl)cc3)c2C)cc1`: the “fold change (FC)” value in [6], in data set [9], in [10], in data set [15], in data set [16] and in [17] was 9.9 throughout. Besides, the EC50 in data set [1] was determined as 0.81 µM; in data set [13], 0.0065 µM; in data set [2], 0.0077 µM. The half-life in [7] is 8.9 h; in data set [5] it was 2.67 h; in data set [14] it was 5.4 h; in data set [4], 3.83 h. Moreover, the Papp (commonly the rate of passage across a membrane or cell layer, normalised by area and donor concentration) in data set [8] was determined as 170 nm/s. Also, the IC50 (in general, the point on the concentration scale where inhibition reaches its midpoint) at Cytochrome P450 3A4 is 17 µM; against Cytochrome P450 2D6, over 30 µM. Besides, the concentration in solution in data set [11] (solubility) was 0.25 mg/mL (≈ 482 µM). In [12], the logD (commonly lipophilicity at a set pH, counting ionised and neutral species) came to 3.1. For the same compound, in [3], the Kd came to 0.05 µM. Also, the CL in the data set listed under Rattus norvegicus was determined as 0.6%. The dose excreted at 3 h in data set [18] was determined as 22%.

`Cc1nc2ccccc2c(-c2ccc3c4c(ccnc24)CCO3)c1[C@H](OC(C)(C)C)C(=O)O` [BI-224436]: the “fold change (FC)” value in data set [6], in [9], in data set [10], in data set [15], in [16] and in data set [17] was 2.1 each time. This compound also gave an IC50 against Cytochrome P450 2D6 of over 30 µM. Besides, the solubility (as a rule, the concentration that dissolves in the medium under given conditions) in data set [11] is over 0.85 mg/mL. The EC50 in [13] was found to be 0.011 µM. The half-life is over 5 h in data set [5] and 1.6 h in data set [14]. In the data set filed under Rattus norvegicus, this compound registered a CL of 0.7%. The dose excreted at 3 h in data set [18] worked out at 60%.

Regarding `Cc1nc(-c2ccccc2)c(C)c(-c2ccc3c(c2)CCCO3)c1[C@H](OC(C)(C)C)C(=O)O`, the figures for the 50% effective concentration (EC50) in data set [1], in data set [20] and in data set [2] were 0.8 µM, 0.078 µM and 0.068 µM, respectively. The values for the Kd in data set [19] and in [3] were 1 µM and 0.04 µM, respectively. The Ratio in data set [21] amounted to 25. In [4], this compound gave a half-life of 0.533 h.

As to `Cc1cc(-c2nc(C)c([C@H](OC(C)(C)C)C(=O)O)c(-c3ccc4c(c3)CCCO4)c2C)ccc1Cl`, the concentration for a half-maximal effect (EC50) turned out to be 0.96 µM in data set [1] and 0.0058 µM in [2]. For the same compound, the Kd in [3] came to 0.017 µM. The half-life in data set [4] worked out at 0.717 h.

As to `Cc1nc2c(c(-c3ccc4c(c3)CCCO4)c1[C@H](OC(C)(C)C)C(=O)O)CCCc1ccccc1-2`, in data set [19], the Kd amounted to 1.1 µM. In addition, the EC50 in data set [2] amounted to 0.56 µM.

As to `Cc1ccc(-c2nc(C)c([C@H](OC(C)(C)C)C(=O)O)c(-c3ccc(Cl)cc3)c2C)cc1C`, the figures for the EC50 in data set [1] and in data set [2] were 2.7 µM and 0.014 µM, respectively. Also, the values for the half-life in [5] and in data set [4] were 0.85 h and 1.28 h, respectively. The Kd in data set [3] worked out at 0.04 µM.

In the case of `Cc1nc2c(ccc3ccccc32)c(-c2ccc3c(c2)CCCO3)c1[C@H](OC(C)(C)C)C(=O)O`, the Kd in [19] is 0.18 µM. Also, the 50% effective concentration (EC50) in [20] was determined as 0.063 µM; in data set [2], 0.062 µM.

Take `Cc1nc2c(c(-c3ccc4c(c3)CCCO4)c1[C@H](OC(C)(C)C)C(=O)O)Cc1ccccc1-2`: the concentration giving a half-maximal response (EC50) in data set [1] was 0.034 µM; in [20], 0.11 µM; in data set [2] it was 0.072 µM. The Kd in [19] was 0.16 µM.

In the case of `Cc1nc2ccccc2c(-c2ccc3c(c2)CCCO3)c1[C@H](OC(C)(C)C)C(=O)O`, the values for the EC50 in data set [1], in data set [20] and in [2] were 0.077 µM, 0.03 µM and 0.051 µM, respectively. Besides, the Kd in [19] is 0.024 µM.

Take `Cc1ccc(-c2nc(C)c([C@H](OC(C)(C)C)C(=O)O)c(-c3ccc4c(c3C)CCCO4)c2C)cc1C` (single isomer, unassigned; atropisomer): the 50% effective concentration (EC50) in [1] stood at 0.62 µM; in [2] it was 0.0027 µM. Moreover, the half-life in data set [5] stood at 1.5 h; in data set [4], 1.13 h. Moreover, the Kd in data set [3] was 0.026 µM.

As to `Cc1ccc(-c2nc(C)c([C@H](OC(C)(C)C)C(=O)O)c(-c3ccc4c(c3)CCCO4)c2C)cc1C`, the 50% effective concentration (EC50) amounted to 1.4 µM in [1] and 0.011 µM in data set [2]. In addition, the half-life in data set [5] stood at 1.83 h; in data set [4], 0.567 h. For the same compound, in data set [3], the Kd stood at 0.027 µM.

As to `Cc1noc(C)c1-c1ccc(-c2nc(C)c([C@H](OC(C)(C)C)C(=O)O)c(-c3ccc4c(c3)CCCO4)c2C)c(F)c1`, the results for the EC50 in data set [1] and in data set [2] were 0.83 µM and 0.0073 µM, respectively. The Kd in data set [3] turned out to be 0.035 µM. Moreover, the half-life in data set [4] was 1 h.

For `Cc1nc(-c2ccc(-c3ccncc3)cc2)c(C)c(-c2ccc3c(c2)CCCO3)c1[C@H](OC(C)(C)C)C(=O)O`, the EC50 is 0.15 µM in data set [1] and 0.023 µM in data set [2]. For the same compound, the Kd in [3] came to 0.024 µM.

For `Cc1cccc(-c2nc(C)c([C@H](OC(C)(C)C)C(=O)O)c(-c3ccc4c(c3)CCCO4)c2C)c1`, the concentration for a half-maximal effect (EC50) in data set [1] came to 1.1 µM; in data set [2], 0.023 µM.
